Measurements pooled from the literature.
Lines come from different studies, so protocols differ.

Nc1ncn([C@H]2C[C@H](O)[C@@H](CO)O2)c(=O)n1  Cmax (female C57BL/6 mouse; plasma; intravenous; 0.4 mg/kg): 319 ng/mL
Cn1cc(Nc2nc(N)nc(-c3cccc(-n4ccc5cc(C6CC6)cc(F)c5c4=O)c3CO)n2)cn1  Vd/F (human; plasma; oral; 300 mg; single dose, fasted): 422 L
Cl.[2H]C([2H])([2H])CC(=O)c1cnc(NC(=O)C2CC2)cc1Nc1cccc(-c2ncn(C([2H])([2H])[2H])n2)c1OC  Vd/F (human; plasma; oral; 20 mg; multiple doses, once daily, fasted): 240 L
CCN1CCN(Cc2ccc(NC(=O)c3ccc(C)c(NC(=O)c4cncc(-c5cccs5)c4)c3)cc2C(F)(F)F)CC1  Cmax (mouse; plasma; intraperitoneal; 15 mg/kg; single dose): 582 ng/mL
CC[C@H](C)CCCCC(=O)N[C@@H](CCN)C(=O)N[C@H](C(=O)N[C@@H](CCN)C(=O)N[C@H]1CCNC(=O)[C@H]([C@@H](C)O)NC(=O)[C@H](CCN)NC(=O)[C@H](CCN)NC(=O)[C@H](CC(C)C)NC(=O)[C@@H](Cc2ccccc2)NC(=O)[C@H](CCN)NC1=O)[C@@H](C)O  Vd (human; plasma; intravenous; 0.75 mg/kg; single dose, infusion): 20.2 L
Cc1ccc(C(=O)Nc2ccc(CN3CCN(C)CC3)c(C(F)(F)F)c2)cc1C#Cc1cnc2[nH]ncc2c1  Vd/F (human; plasma; oral; 40 mg; single dose, healthy volunteers): 5370 L
CNC(=O)n1ccc2cc(Oc3ccnc(NC(=O)c4ccc(C5CCN(CCO)CC5)cc4)c3)c(OCCOC)cc21  Vd/F (human; plasma; oral; 35 mg; single dose, fed, healthy volunteers): 14300 L
C=CS(=O)(=O)c1ccc(Nc2nc(OCC3CCCCC3)c3nc[nH]c3n2)cc1  Cmax (male BALB/c mouse; plasma; intravenous; 20 mg/kg; single dose): 534 ng/mL
CC(=O)O[C@@]12CO[C@@H]1C[C@H](O)[C@@]1(C)C(=O)[C@H](O)C3=C(C)[C@@H](OC(=O)[C@H](O)[C@@H](NC(=O)OC(C)(C)C)c4ccccc4)C[C@@](O)([C@@H](OC(=O)c4ccccc4)[C@H]21)C3(C)C  Cmax (male Kunming mouse; liver; oral; 20 mg/kg): 18.9 ng/g
NC(=S)NN=Cc1ncccc1N  Vd/F (human; plasma; oral; 100 mg): 205 L
